Measured values as given in ChEMBL document CHEMBL4368889, “Synthesis and evaluation of novel purple acid phosphatase inhibitors” (Medchemcomm, 2019).

Experiments:
Sus scrofa = organism: Sus scrofa; test: Uncompetitive inhibition of fully reduced pig PAP using pNPP as substrate by UV-vis spectrophotometric analysis
In short: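 Pig PAP purified from the uterine fluid of a pregnant sow. Assays ran at pH 4.9 in 0.1 M sodium acetate with 25% DMSO, at 25 °C. pNPP was 1–12.5 mM (six levels) and inhibitor 50–300 μM. Rates were read at 405 nm. Kiuc came from a general inhibition equation fit.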

[1] = biological target: T1, Fe(3+)-Zn(2+) purple acid phosphatase (Phaseolus vulgaris) (UniProt P80366); test: Competitive inhibition of red kidney bean PAP using pNPP as substrate by UV-vis spectrophotometric analysis
T1 sequence (whole entry): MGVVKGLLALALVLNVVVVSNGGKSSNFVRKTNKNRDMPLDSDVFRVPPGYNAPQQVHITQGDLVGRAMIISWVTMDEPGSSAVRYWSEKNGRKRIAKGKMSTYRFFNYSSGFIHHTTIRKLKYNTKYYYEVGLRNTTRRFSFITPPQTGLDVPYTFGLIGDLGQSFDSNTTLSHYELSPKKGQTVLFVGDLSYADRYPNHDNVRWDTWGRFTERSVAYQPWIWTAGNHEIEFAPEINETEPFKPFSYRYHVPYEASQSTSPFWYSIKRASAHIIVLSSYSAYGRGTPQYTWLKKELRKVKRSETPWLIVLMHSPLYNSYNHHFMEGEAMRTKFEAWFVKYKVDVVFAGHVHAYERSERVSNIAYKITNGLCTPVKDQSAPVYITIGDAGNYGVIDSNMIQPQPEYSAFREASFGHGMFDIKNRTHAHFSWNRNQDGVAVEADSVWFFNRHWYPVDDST
In short: (§1)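 Red kidney bean (Phaseolus vulgaris) PAP purified from the beans and used at 7.4 nM. Assays ran at pH 4.9 in 0.1 M sodium acetate with 25% DMSO, at 25 °C. Substrate was pNPP at 1, 3, 5, 7.5, 10 and 12.5 mM, with inhibitor at 50–300 μM. Product formation was read at 405 nm. Kic and Kiuc came from non-linear regression to the general inhibition equation.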

[2] = biological target: T1, Fe(3+)-Zn(2+) purple acid phosphatase (Phaseolus vulgaris); test: Uncompetitive inhibition of red kidney bean PAP using pNPP as substrate by UV-vis spectrophotometric analysis; in short: as §1
[3] = biological target: T2, Fe(3+)-Zn(2+) purple acid phosphatase (Phaseolus vulgaris, UniProt P80366); test: Inhibition of red kidney bean PAP
T2 sequence (P80366 whole entry): T1 sequence (whole entry)
In short: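 PAP purified from Phaseolus vulgaris beans, used at 7.4 nM in 0.1 M sodium acetate pH 4.9 with 25% DMSO at 25 °C. pNPP substrate at 1, 3, 5, 7.5, 10 and 12.5 mM, inhibitor 50–300 μM. Product formation read at 405 nm. Kic and Kiuc came from a non-linear regression to the general inhibition equation.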

[4] = Inhibition of pig PAP; set-up: species or system Sus scrofa

**Q.** Which Kiuc (Sus scrofa) does the source give for `O=C(O)c1cn(Cc2ccc(Cl)cc2)nn1` here?
**A.** Its Kiuc is 103 µM.

**Q.** What about the Kic [1] of the same molecule?
**A.** Its Kic is 1070 µM.

**Q.** Which Kiuc [2] does the source give for `O=C(O)c1cn(Cc2ccccc2)nn1` here?
**A.** The Kiuc was 963 µM.

**Q.** What about the Kiuc (Sus scrofa) of the same molecule?
**A.** The Kiuc was 23 µM.

**Q.** What does the source list for VANADATE ION?
**A.** Ki [3]: 30 µM; Ki [4]: 40 µM

**Q.** For `COc1ccc(Cn2cc(C(=O)O)nn2)cc1`, which Kiuc (Sus scrofa) is on record?
**A.** The Kiuc was 48 µM.

**Q.** Which Ki [3] does the source give for `CC(=O)c1sc(C)nc1-c1ccc(C)cc1` here?
**A.** Its Ki is 340 µM.

**Q.** And the Ki [4]?
**A.** Its Ki is 42 µM.

**Q.** With `O=C(O)c1cn(Cc2ccccc2Cl)nn1` as the molecule, how does the Kiuc (Sus scrofa) read?
**A.** The Kiuc was 276 µM.

**Q.** What about the Kic [1] of the same molecule?
**A.** The Kic was 438 µM.

**Q.** With `O=P(O)(O)O` [PHOSPHORIC ACID] as the molecule, how does the Ki [3] read?
**A.** The Ki was 2000 µM.

**Q.** What about the Ki [4] of the same molecule?
**A.** The Ki was 2000 µM.

**Q.** Which Kiuc (Sus scrofa) does the source give for `Cc1ccc(Cn2cc(C(=O)O)nn2)cc1` here?
**A.** Its Kiuc is 76 µM.

**Q.** What about the Kic [1] of the same molecule?
**A.** The Kic was 951 µM.

**Q.** For `O=C(O)c1cn(Cc2cccc3ccccc23)nn1`, which Kiuc (Sus scrofa) is on record?
**A.** Its Kiuc is 184 µM.

**Q.** What about the Kic [1] of the same molecule?
**A.** Its Kic is 2280 µM.
